Most compounds without a hit are left out; they make up all but 2.2% or so of the library.
PPC-1+TRAIL kill – compounds killing PPC-1 cancer cells with TRAIL present, primary screen, TRAIL potentiator project, ATPLite luminescence, uHTS; PPC-1 cells + TRAIL, ATPLite viability luminescence; cell killing (% activity), % at 4 µM or 5 µM; 220,000 tested, 0.41% active;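 active = cell killing above 50% in the first pass at 4 µM, then a duplicate retest at 5 µM averaging 50% or more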;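 also: plate controls were cells with TRAIL plus DMSO for no effect and medium-only wells lacking cells for full effect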
HSP90 refold inh – HSP90 inhibitors, primary screen, cell lysate, luminescence | 290,000 tested, 0.91% active | Rabbit reticulocyte lysate, luciferase refolding luminescence, 3 h | inhibition, % at 5.6 µM;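 active = inhibition above the screen-wide mean plus 3 SD, computed separately per campaign, cut at about 16% in these data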;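 also: 0% = DMSO wells and 100% = 60 µM geldanamycin wells; inhibitors lower the luminescence because luciferase stays unfolded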
TRAIL sens C8 – viability loss with TRAIL in NB7+C8 cells, primary screen, TRAIL sensitizer project, cell-based, ATPlite luminescence; inhibition (viability loss, TRAIL sensitization), % at 10 µM; 360,000 tested, 1% active; AID 624354, 2012;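 active = compounds causing at least 50% loss of cell viability in the single-dose screen, relative to plate controls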
FLuc stim CS – FLuc activators, initial screening, artefact control for FLuc-dependent activation tests, biochemical, ATPlite luminescence | Luciferin 4-monooxygenase (Photinus pyralis), P08659 | ATPlite luciferase biochemical, 10 min; 0 = ATP-free wells, 1 = DMSO control | activation factor at 10 µM | 200,000 tested, under 10 active;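 active = luciferase activation factor, scaled between plate controls, of at least 2 with compound at 10 µM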
Target sequence (P08659 whole entry, looked up): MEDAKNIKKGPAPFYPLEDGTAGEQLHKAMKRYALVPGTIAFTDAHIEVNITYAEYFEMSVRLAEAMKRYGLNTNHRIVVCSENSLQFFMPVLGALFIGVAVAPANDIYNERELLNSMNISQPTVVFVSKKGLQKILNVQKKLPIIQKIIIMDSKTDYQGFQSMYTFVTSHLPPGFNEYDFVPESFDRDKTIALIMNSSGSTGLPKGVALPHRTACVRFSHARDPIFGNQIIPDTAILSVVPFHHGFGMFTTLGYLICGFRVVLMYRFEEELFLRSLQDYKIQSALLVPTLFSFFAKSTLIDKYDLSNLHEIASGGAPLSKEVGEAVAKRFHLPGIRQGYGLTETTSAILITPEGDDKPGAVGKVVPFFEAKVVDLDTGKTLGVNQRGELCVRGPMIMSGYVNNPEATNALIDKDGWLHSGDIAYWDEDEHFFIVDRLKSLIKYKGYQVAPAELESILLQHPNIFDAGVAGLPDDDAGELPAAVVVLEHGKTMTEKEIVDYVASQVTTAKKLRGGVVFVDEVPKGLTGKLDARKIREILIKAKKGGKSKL
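Material: Luciferase/luciferin reagent mix | Doses: Test compounds dosed from 2 mM stocks in 100% DMSO | Timing: 10 min incubation after luciferase reagent addition, room temperature | Measured by: Luminescence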
FLuc inhib CS – firefly luciferase enzyme inhibitors, primary screen, artefact control for luciferase-based inhibitor screens, biochemical, luminescence, ATPLite | 200,000 tested, 1.5% active | 10 min | AID 1006, 2008 | Luciferin 4-monooxygenase (Photinus pyralis), P08659 | inhibition, % at 10 µM;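 active = inhibition above about 50% when tested at 10 µM, limit read from the data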
STAT3 blocker – IL-6 driven STAT3 reporter inhibitors, primary screen, U3A cells, luciferase, luminescence, MLSCN library. IL-6 STAT3-luciferase reporter; host cell line lacks STAT1. inhibition, % at 5.5 µM. 190,000 tested, 0.89% active. AID 862, 2007;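 active = inhibition above the mean inhibition across all screened compounds plus 3 SD, cut at about 44% in these data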;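 also: 0% = DMSO only wells and 100% = 100 µM nifuroxazide control wells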
PPC1 cytotox – cytotoxicity in PPC-1 cells, confirmation, cytotoxicity control for TRAIL apoptosis potentiator project, cell-based, ATP content luminescence. shares compounds with PPC-1+TRAIL kill. cytotoxicity, % at 5 µM. 1,200 tested, 50% active. PPC-1 viability, ATPlite luminescence, overnight;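 active = reconfirmed compounds whose average cytotoxicity reaches 50% or more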;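 also: 0% = DMSO-treated cells and 100% = wells holding medium but no cells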
* marks the source's active call; other numbers are inactive results; . = not tested or not shown.

SMILES	PPC-1+TRAIL kill	HSP90 refold inh	TRAIL sens C8	FLuc stim CS	FLuc inhib CS	STAT3 blocker	PPC1 cytotox
NNC(=O)c1ccc(COc2ccc3c(c2)CCC3)cc1	18	1	13	1	0	2	.
O=C(ONC1=NCCCCC1)c1c(F)cccc1F	17	-2	41	1.1	-7	4	.
COc1ccc2c(c1)C(=O)/C(=C/C=C/c1ccccc1)CC2	0	0	1	0.8	22	2	.
COc1cccc(/C=N/NC(=O)Cn2nc(C)c([N+](=O)[O-])c2C)c1O	18	5	48	1.1	-8	24	.
c1ccc(-c2ccc(-c3nc(-c4ccccn4)no3)cc2)cc1	90*	78*	90*	0.1	94*	109*	90*
CCOC(=O)C1=C(O)C(=O)N(CCCn2ccnc2)C1c1ccc(OC)cc1 (stereo unspecified)	18	4	.	0.9	5	12	.
Nc1nc(CSCc2ccccc2)nc(N2CCOCC2)n1	-1	-3	2	1.1	-6	-17	4
Cc1cc(=O)[nH]c(-n2[nH]c(C)cc2=O)n1	13	-2	-6	1.1	-9	8	.
CSc1nc(C)cc(SCC(=O)Nc2ccccc2)n1	-8	4	-2	1	3	14	-14
Cc1ccc2nc(NC(=O)c3ccc(Cl)s3)sc2c1	9	-6	42	0.6	35	20	10
COc1cccc(NS(=O)(=O)c2ccc3c(c2)CCN3C(C)=O)c1	.	7	6	.	.	.	.
N/C(=N\OC(=O)C12CC3CC(CC(C3)C1)C2)c1ccncc1	-13	-2	20	.	.	.	.
CCN(CC)c1ccc(N=Cc2ccc(N(CC)CC)cc2O)cc1	13	6	18	1.1	-6	11	6
Cc1ccc(N/C(N)=N/c2nc(C)cc(N3CCCCC3)n2)c(C)c1	20	-1	40	1	-5	41	22
O=C(NCc1ccc(F)cc1)C(c1ccccc1)c1ccccc1	.	4	-10	.	.	.	.
Cc1oc(C(C)(C)C)cc1C(=O)NCC(=O)NCC(=O)O	27	2	0	1	-2	7	.
O=C(CSC(=S)N1CCCC1)N(Cc1nnc(-c2ccccc2Cl)o1)C1CC1	.	.	1	.	.	.	.
COc1ccc(/C=C2\SC(=O)N(CC(=O)NNC(=O)c3ccccc3O)C2=O)cc1	23	2	6	1	0	0	.
CC(=O)N1CCN(c2ccc(NC(=O)C(C)Oc3ccc(Cl)cc3Cl)cc2)CC1 (stereo unspecified)	-7	11	-4	1	-4	-3	.
COc1ccc(CN(C)C(=O)C(Cc2ccccc2)NC(=O)c2ccccc2)cc1F (stereo unspecified)	.	.	18	.	.	.	.
O=C(Nc1ccc2nsnc2c1)c1ccc2c(c1)OCO2	50	-4	48	0.3	70*	32	52*
COc1ccc(OC)c2sc(N3CCc4ccccc4C3)nc12	13	2	17	0.6	41	20	.
CC(=O)OCCNc1cc(N2CCN(C)CC2)c2noc3c2c1C(=O)c1ccccc1-3	-1	0	2	0.9	6	2	.
Fc1ccccc1/C=N/Nc1nc(-c2ccccn2)nc2ccccc12	61*	3	.	.	.	.	46
CC(C)(C)C(=O)O/N=C(\N)c1ccc(Br)cc1	-3	0	19	.	.	.	.
SMILES	PPC-1+TRAIL kill	HSP90 refold inh	TRAIL sens C8	FLuc stim CS	FLuc inhib CS	STAT3 blocker	PPC1 cytotox
Oc1c(Cl)cc(Cl)cc1CNn1cnnc1	24	0	7	0.9	5	9	.
COc1cc(C(=O)NCCc2ccc(S(=O)(=O)N3CCCC3)cc2)cc(OC)c1OC	5	-1	-11	1	-3	0	5
CN1CCN(Cc2cc(Cl)c3cccnc3c2OC(=O)c2cccs2)CC1	21	-2	7	1.1	-8	-6	.
Cc1cc(NC(=O)C23CC4CC(C2)CC(n2cnc([N+](=O)[O-])n2)(C4)C3)no1	36	2	-1	1	-2	0	.
O=C(/C=C/Nc1ccc(F)cc1)c1ccc(Br)cc1	13	3	25	0.6	39	22	.
O=C(CCS(=O)(=O)c1ccccc1)Nc1ccc(-c2nc3ccccc3s2)cc1	54*	-1	65*	1	0	43	49
Cn1c(C(=O)OC(C(=O)NC2CCCCC2)c2ccncc2)cc2sccc21 (stereo unspecified)	1	1	-8	1.1	-11	6	.
Cc1oc2c(c1C(=O)NCc1cccnc1)C(=O)c1ccccc1C2=O	95*	16*	.	1.1	-6	.	94*
Fc1ccccc1CNc1ncnc2sccc12	.	-2	23	.	.	.	.
CCCC(C)NC(=O)c1nc(-c2ccccc2)n(-c2ccccc2)n1 (stereo unspecified)	-8	2	17	1.1	-11	8	4
O=C(Nc1nc2ccccc2[nH]1)c1cc2ccccc2o1	68*	6	66*	0.3	75*	26	69*
Brc1ccccc1/C=N/Nc1ccc2ccccc2n1	6	-3	20	0.6	37	-25	.
COc1cc([N+](=O)[O-])ccc1N/C=C/C(=O)c1cccs1	89*	14	89*	0.1	93*	73*	90*
C1=CC(c2cc3ccccc3o2)OC(CCc2ccccc2)C1 (stereo unspecified)	.	0	-24	.	.	.	.
CCCCN1C=CC(=C2C(=O)c3ccccc3C2=O)C=C1	96*	83*	95*	0	98*	112*	96*
COC(=O)c1ccc(C)c(NC(=O)C(CCSC)NC(=O)c2cc(OC)c(OC)c(OC)c2)c1 (stereo unspecified)	.	-1	3	.	.	.	.
CCC(Cc1ccccc1)NC(=O)c1ccc2nc(N3CCOCC3)sc2c1 (stereo unspecified)	.	4	-4	.	.	.	.
CN1CCN(c2ccc(-c3ccc4ccccc4n3)cc2)CC1	82*	89*	90*	0.1	94*	112*	77*
O=C(Nc1nc(-c2ccccn2)cs1)C1CC1	-2	0	13	1	3	9	.
CCOC(=O)c1sc(NC(=O)c2cccs2)cc1C	60*	-4	49	0.3	71*	42	60*
Cc1cccn2c(=O)nc(SCC(=O)NC3CCCC3)nc12	.	.	-19	.	.	.	.
CCc1cccc(OCC(=O)Nc2ccc(S(=O)(=O)Nc3ccccn3)cc2)c1	6	-2	-1	1.1	-6	7	8

Screens as filed in PubChem.
